Reference: ChEMBL document CHEMBL2157969, “Chalcone inhibitors of the NorA efflux pump in Staphylococcus aureus whole cells and enriched everted membrane vesicles” (Bioorg Med Chem, 2012)
pIC50: −log10 of the molar value. Activity calls are given as the source filed them. No cut-off for these calls is given here.

How the values were obtained:
[1] = tested on: Escherichia coli; experiment: Inhibition of Hoechst 33342 dye in norA-deficient Escherichia coli DH10B expressing pTrc99A at 2 ug/mL by spectrofluorometer analysis; format: functional, organism-based; settings: K-12 DH10B
Summary of the method: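 Everted membrane vesicles were made from overnight E. coli DH10B carrying pTrcHis2C-norA or control pTrc99A. PMSF (0.1 mM final) was added before French press and DNase (0.1 mg/mL final) to the lysate. Vesicles were diluted to 80 µg protein/mL in 50 mM potassium HEPES, 8.5 mM NaCl, 2 mM MgCl2, pH 7.2. Hoechst 33342 was added, then Mg2+-ATP after the signal stabilised (~30 s). Inhibitor was added at 150–160 s. Fluorescence ex 355/em 457 nm over 300 s.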

[2] = target: T1, Quinolone resistance protein NorA (Staphylococcus aureus) (UniProt P0A0J7); experiment: Inhibition of norA-mediated ethidium bromide efflux in methicillin-resistant Staphylococcus aureus SA-1199B at 2.5 ug/ml by spectrofluorometric analysis
T1 sequence (whole entry): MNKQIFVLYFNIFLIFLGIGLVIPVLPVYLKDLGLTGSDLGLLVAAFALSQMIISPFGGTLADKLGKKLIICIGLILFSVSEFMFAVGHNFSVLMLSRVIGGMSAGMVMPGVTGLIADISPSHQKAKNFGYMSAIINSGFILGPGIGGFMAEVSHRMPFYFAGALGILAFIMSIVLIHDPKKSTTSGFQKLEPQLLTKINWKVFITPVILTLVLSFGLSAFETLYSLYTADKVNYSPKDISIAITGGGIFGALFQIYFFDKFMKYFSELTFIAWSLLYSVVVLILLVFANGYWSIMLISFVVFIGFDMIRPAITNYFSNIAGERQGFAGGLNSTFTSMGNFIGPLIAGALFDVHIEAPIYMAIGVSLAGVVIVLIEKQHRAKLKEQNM
Summary of the method: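 Whole-cell efflux assay, strain grown in Mueller Hinton II broth; compounds dissolved in DMSO, 1% DMSO in MHB II as negative control, reserpine as positive control. Background read from a pellet resuspended in clean MHB II. Fluorescence read in duplicate at ex 530 nm / em 600 nm; the mean is reported as percent reduction of efflux versus control.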

[3] = tested on: Staphylococcus aureus; experiment: Antibacterial activity against Staphylococcus aureus ATCC 29213 […] at 0.2 to 25 ug/ml after 20 hrs by microdilution method; format: functional, organism-based
Summary of the method: (§1)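 Broth microdilution in Mueller Hinton broth II with an inoculum of 5 × 10⁵ cfu/mL, incubated 20 h at 35 °C. MIC is the lowest concentration with no visible growth. Controls were bacteria with DMSO at up to about 1%, and ciprofloxacin. Run to CLSI/EUCAST guidelines in duplicate or more.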

[4] = target: T1, Quinolone resistance protein NorA (Staphylococcus aureus); experiment: Inhibition of norA-mediated ethidium bromide efflux in methicillin-resistant Staphylococcus aureus SA-1199B at 20 ug/ml by spectrofluorometric analysis
Summary of the method: (§2)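 Ethidium bromide efflux from S. aureus cells in MHB II, compounds dissolved in DMSO. Reserpine 20 µg/mL as positive control and 1% DMSO as negative control; background taken from a resuspended pellet in clean medium. Fluorescence read at ex 530/em 600 nm in duplicate; mean given as percent reduction of efflux versus control.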

[5] = target: T1, Quinolone resistance protein NorA (Staphylococcus aureus); experiment: Inhibition of norA-mediated ethidium bromide efflux in methicillin-resistant Staphylococcus aureus SA-1199B at 10 ug/ml by spectrofluorometric analysis; summary of the method: as §2
[6] = target: T1, Quinolone resistance protein NorA (Staphylococcus aureus); experiment: Inhibition of norA in Staphylococcus aureus SA-1199B overexpressing norA assessed as fold reduction in ciprofloxacin MIC at 25 ug/mL by checkerboard assay
[7] = target: T1, Quinolone resistance protein NorA (Staphylococcus aureus); experiment: Inhibition of norA in Staphylococcus aureus ATCC […] assessed as fold reduction in ciprofloxacin MIC at 25 ug/mL by checkerboard assay
[8] = target: T2, Quinolone resistance protein NorA (Staphylococcus aureus, UniProt P0A0J7); experiment: Inhibition of norA-mediated ethidium bromide efflux in methicillin-resistant Staphylococcus aureus SA-1199B by spectrofluorometric analysis; summary of the method: as §2
T2 sequence (P0A0J7 whole entry): T1 sequence (whole entry)

[9] = target: T1, Quinolone resistance protein NorA (Staphylococcus aureus); experiment: Inhibition of norA-mediated ethidium bromide efflux in methicillin-resistant Staphylococcus aureus SA-1199B at 5 ug/ml by spectrofluorometric analysis; summary of the method: as §2
[10] = tested on: Staphylococcus aureus; experiment: Antibacterial activity against Staphylococcus aureus SA-1199B overexpressing norA at 0.2 to 25 ug/ml after 20 hrs by microdilution method; format: functional, organism-based; summary of the method: as §1
[11] = target: T1, Quinolone resistance protein NorA (Staphylococcus aureus); experiment: Inhibition of norA in Staphylococcus aureus SA-1199B overexpressing norA assessed as fold reduction in ciprofloxacin MIC by checkerboard assay
[12] = target: T1, Quinolone resistance protein NorA (Staphylococcus aureus); experiment: Inhibition of norA in Staphylococcus aureus SA-1199B overexpressing norA assessed as fold reduction in ciprofloxacin MIC by checkerboard assay
Summary of the method: (§3)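 Checkerboard in MHB with twofold serial dilutions: ciprofloxacin 0.05–12.5 µg/mL against inhibitor 0.2–25 µg/mL. Inoculum 5 × 10⁵ cfu/mL, 20 h at 35 °C, visual MIC read-out. Fold reduction of ciprofloxacin MIC recorded at the inhibitor concentration giving it. FIC index is the sum of both drugs' FICs; ≤0.5 counts as synergy.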

[13] = tested on: Escherichia coli; experiment: Inhibition of acridine orange efflux in norA-deficient Escherichia coli DH10B expressing pTrc99A at 2 ug/mL by spectrofluorometer analysis; format: functional, organism-based; settings: K-12 DH10B
Summary of the method: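 Proton gradient was read with acridine orange (500 nM final) in NorA-enriched or pTrc99A control everted E. coli DH10B vesicles. Buffer: 50 mM potassium HEPES, 8.5 mM NaCl, 2 mM MgCl2, pH 7.2. Vesicles were energised with Mg2+-ATP. Valinomycin and nigericin dissipated the gradients, and norfloxacin was given at 10 µM. Fluorescence ex 494/em 530 nm.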

[14] = target: T1, Quinolone resistance protein NorA (Staphylococcus aureus); experiment: Inhibition of norA in Staphylococcus aureus ATCC 29213 assessed as fold reduction in ciprofloxacin MIC at 12.5 ug/mL by checkerboard assay
[15] = target: T1, Quinolone resistance protein NorA (Staphylococcus aureus); settings: SA-1199B
[16] = target: T1, Quinolone resistance protein NorA (Staphylococcus aureus); settings: ATCC 29213
[17] = target: T1, Quinolone resistance protein NorA (Staphylococcus aureus); experiment: Inhibition of norA in Staphylococcus aureus SA-1199B overexpressing norA assessed as fold reduction in ciprofloxacin MIC at 12.5 ug/mL by checkerboard assay; summary of the method: as §3

| SMILES | inhibition [1] | inhibition [2] [%] | Activity [3] | inhibition [4] [%] | inhibition [5] [%] | pIC50 [8] | inhibition [9] [%] | Activity [10] | also measured |
| --- | --- | --- | --- | --- | --- | --- | --- | --- | --- |
| COc1cc(OC)c(/C=C/C(=O)c2ccc(O)cc2)c(OC)c1 | inactive |  |  |  |  |  |  |  |  |
| CN(C)CCOc1ccc(C(=O)/C=C/c2ccccc2F)cc1 | inactive | 33.7 | inactive | 97 | 70.3 | 4.74 | 48.5 | inactive | fractional inhibitory concentration index (FICI) [6]: 0.25; fractional inhibitory concentration index (FICI) [7]: > 1 |
| COc1cc(O)cc(C)c1/C=C/C(=O)c1ccc(O)cc1 | inactive | 36.6 | inactive | 91.7 | 84.3 | 4.87 | 63.7 | inactive | inhibition [11]: Dose-dependent effect; inhibition [12]: Dose-dependent effect; inhibition [13]: inactive; fractional inhibitory concentration index (FICI) [14]: 0.25; FICI [15]: 0.25 |
| COc1ccc(C(=O)/C=C/c2cccc(OCCN(C)C)c2)c(OC)c1OC | inactive |  |  |  |  |  |  |  | inhibition [13]: Active |
| CN(C)CCOc1ccc(C(=O)/C=C/c2cccc(F)c2)cc1 | inactive |  |  |  |  |  |  |  |  |
| CN(C)CCOc1ccc(C(=O)/C=C/c2ccc(N(C)C)cc2)cc1 | inactive | 48 | inactive | 98.7 | 97.4 | 5.11 | 96.5 | inactive | fractional inhibitory concentration index (FICI) [6]: inactive; fractional inhibitory concentration index (FICI) [14]: 0.5 |
| COc1cccc(/C=C/C(=O)c2ccc(O)cc2)c1OC | inactive | 11.7 | inactive | 90.8 | 73.3 | 4.61 | 38 | inactive | FICI [16]: 0.25; fractional inhibitory concentration index (FICI) [17]: 0.25 |
| C=CCOc1ccc(C(=O)/C=C/c2cccc(OC)c2OC)cc1 | inactive |  |  |  |  |  |  |  |  |
| COc1cc(/C=C/C(=O)c2ccc(OC)c(OC)c2OC)cc(OC)c1 | inactive |  |  |  |  |  |  |  |  |
| COc1ccc(/C=C/C(=O)c2ccccc2OC)c(OC)c1 | inactive |  |  |  |  |  |  |  |  |
| CN(C)CCOc1ccc(C(=O)/C=C/c2ccc(C#N)cc2)cc1 | inactive |  |  |  |  |  |  |  |  |
| COc1ccc(CCN(C)CCCC(C#N)(c2ccc(OC)c(OC)c2)C(C)C)cc1OC (configuration not stated) | inactive |  |  |  |  |  |  |  |  |
